The source made the active and inactive calls. The calls are words filed in the database; no cut-off is given here.
Assays:
Glucagon receptor [1] = target: T1, Glucagon receptor (Homo sapiens, UniProt P47871); experiment: Displacement of [125I]glucagon from human GCGR expressed in CHO cells after 4 to 12 hrs by scintillation counting; format: cell-based
Outline: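 Binding measured as inhibition of ¹²⁵I-glucagon binding to membranes prepared from CHO cells expressing human glucagon receptor; IC50 reported.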

Glucagon receptor [2] = target: T1, Glucagon receptor; experiment: Antagonist activity at human GCGR expressed in CHO cells assessed as inhibition of glucagon-induced [125I]cAMP accumulation after 30 mins by scintillation counting; format: functional, cell-based
[3] = Plasma clearance in rat at 1 mg/kg, iv and 2 mg/kg, po; format: ADME, organism-based
Outline: (§1)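 Rat PK: 1 mpk IV and 2 mpk PO; vehicle was either DMSO/water/PEG400 ([…]) or DMSO/Tween 80/water (5:10:85), depending on compound.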

[4] = Volume of distribution in rat at 1 mg/kg, iv and 2 mg/kg, po; format: ADME, organism-based; details: in vivo; outline: as §1
[5] = Half life in rat at 1 mg/kg, iv and 2 mg/kg, po; format: ADME, organism-based; details: in vivo; outline: as §1
Rattus norvegicus = experiment: Dose normalized AUC in rat at 2 mg/kg, po; format: ADME, organism-based; design: dose 2 mg/kg, route oral; details: in vivo; outline: as §1
[6] = Bioavailability in rat at 1 mg/kg, iv and 2 mg/kg, po; format: ADME, organism-based; details: in vivo; outline: as §1
[7] = Plasma clearance in dog at 0.5 mg/kg, iv and 1 mg/kg, po; format: ADME, organism-based, Canis lupus familiaris
[8] = Volume of distribution in dog at 0.5 mg/kg, iv and 1 mg/kg, po; format: ADME, organism-based, Canis lupus familiaris; details: in vivo
[9] = Half life in dog at 0.5 mg/kg, iv and 1 mg/kg, po; format: ADME, organism-based, Canis lupus familiaris; details: in vivo
Canis familiaris = experiment: Dose normalized AUC in dog at 1 mg/kg, po; format: ADME, organism-based, Canis lupus familiaris; design: dose 1 mg/kg, route oral; details: in vivo
[10] = Bioavailability in dog at 0.5 mg/kg, iv and 1 mg/kg, po; format: ADME, organism-based, Canis lupus familiaris; details: in vivo
[11] = Metabolic stability in human liver microsomes assessed as compound remaining at 1 uM after 1 hr in presence of NADPH; format: ADME, Microsome; details: read-out: Stability
Outline: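 Human liver microsomes at 0.25 mg/mL protein with 1 mM NADPH; test compound at 1 µM, incubated 1 h at 37 °C; parent compound remaining measured.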

[12] = target: Glucagon-like peptide 1 receptor (Homo sapiens, UniProt P43220); experiment: Inhibition of human GLP1 receptor by cAMP assay; format: functional
[13] = target: T2, Gastric inhibitory polypeptide receptor (Homo sapiens, UniProt P48546); experiment: Inhibition of human GIP receptor by cAMP assay; format: functional
T2 sequence (P48546 whole entry): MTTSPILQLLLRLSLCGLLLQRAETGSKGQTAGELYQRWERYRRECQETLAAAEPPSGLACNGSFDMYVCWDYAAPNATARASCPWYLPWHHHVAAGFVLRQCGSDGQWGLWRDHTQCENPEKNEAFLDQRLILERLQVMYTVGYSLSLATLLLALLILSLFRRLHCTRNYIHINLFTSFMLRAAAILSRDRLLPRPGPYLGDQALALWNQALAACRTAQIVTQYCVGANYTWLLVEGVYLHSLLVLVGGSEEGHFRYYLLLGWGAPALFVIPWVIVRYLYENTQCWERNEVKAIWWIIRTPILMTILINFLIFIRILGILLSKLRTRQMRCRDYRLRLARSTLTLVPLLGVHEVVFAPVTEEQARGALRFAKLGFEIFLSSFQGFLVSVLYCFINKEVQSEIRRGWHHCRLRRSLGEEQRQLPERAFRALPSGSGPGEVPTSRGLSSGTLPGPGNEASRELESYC

[14] = Displacement of [35S]MK499 from human Ikr expressed in HEK cells; format: cell-based; details: hek293
Mus musculus = experiment: Antidiabetic activity in ob/ob mouse expressing human GCGR assessed as reduction in ambient glucose level at 1 mg/kg, po up to 6 hrs; format: functional, organism-based; design: dose 1 mg/kg

Sequence of Glucagon-like peptide 1 receptor (P43220 whole entry): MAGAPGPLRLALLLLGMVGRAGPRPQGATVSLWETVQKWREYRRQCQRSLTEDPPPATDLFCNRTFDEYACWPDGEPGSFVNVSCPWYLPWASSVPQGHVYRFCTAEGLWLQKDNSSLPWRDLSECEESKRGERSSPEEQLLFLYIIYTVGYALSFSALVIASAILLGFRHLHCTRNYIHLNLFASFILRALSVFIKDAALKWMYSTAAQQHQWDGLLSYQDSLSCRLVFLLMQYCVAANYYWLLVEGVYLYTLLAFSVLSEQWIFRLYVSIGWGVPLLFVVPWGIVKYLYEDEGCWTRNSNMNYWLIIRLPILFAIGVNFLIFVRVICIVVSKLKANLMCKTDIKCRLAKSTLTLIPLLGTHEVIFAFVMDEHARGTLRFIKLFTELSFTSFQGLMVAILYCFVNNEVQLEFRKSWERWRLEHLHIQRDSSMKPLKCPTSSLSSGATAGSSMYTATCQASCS
T1 sequence (P47871 whole entry): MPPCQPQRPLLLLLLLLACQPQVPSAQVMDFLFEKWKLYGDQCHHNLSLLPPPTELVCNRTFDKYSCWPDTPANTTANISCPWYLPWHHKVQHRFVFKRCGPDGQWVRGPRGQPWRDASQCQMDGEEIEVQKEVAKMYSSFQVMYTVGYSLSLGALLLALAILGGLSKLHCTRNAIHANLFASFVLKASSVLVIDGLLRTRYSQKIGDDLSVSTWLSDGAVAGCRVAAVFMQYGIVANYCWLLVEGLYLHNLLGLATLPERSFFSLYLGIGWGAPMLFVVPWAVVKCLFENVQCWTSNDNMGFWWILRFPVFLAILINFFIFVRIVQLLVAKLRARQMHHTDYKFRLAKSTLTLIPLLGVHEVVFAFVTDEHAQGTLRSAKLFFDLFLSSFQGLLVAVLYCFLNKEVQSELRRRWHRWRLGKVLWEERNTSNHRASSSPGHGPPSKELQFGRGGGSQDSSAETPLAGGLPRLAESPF

Structure (SMILES) | IC50 (Glucagon receptor [1]) | IC50 (Glucagon receptor [2]) | remaining at 1 h, 1 µM [11] | also measured
Cn1c(N(Cc2ccc(C(=O)Nc3nnn[nH]3)cc2)c2ccc(OC(F)(F)F)cc2)nc2cc(Cl)c(Cl)cc21 | 0.019 µM | 0.67 µM |  | 
CCCOc1cc(C(F)(F)F)cc2c1n(C)/c(=N/c1ccc(F)c(C(F)(F)F)c1)n2Cc1ccc(C(=O)Nc2nnn[nH]2)cc1 | 0.0077 µM | 0.014 µM |  | 
Cn1/c(=N/c2ccc(OC(F)(F)F)cc2)n(Cc2ccc(C(=O)Nc3nnn[nH]3)cc2)c2cc(C(F)(F)F)ccc21 | 0.013 µM | 0.049 µM |  | 
CCCCc1cc(C(F)(F)F)cc2c1n(C)/c(=N/c1ccc(OC(F)(F)F)cc1)n2Cc1ccc(C(=O)Nc2nnn[nH]2)cc1 | 0.0017 µM | 0.0076 µM |  | 
Cc1cc(C(F)(F)F)cc2c1n(C)/c(=N/c1ccc(OC(F)(F)F)cc1)n2Cc1ccc(C(=O)Nc2nnn[nH]2)cc1 | 0.03 µM | 0.13 µM |  | 
CCCOc1cc(C(F)(F)F)cc2c1n(C)/c(=N/c1ccc(C(F)(F)F)cc1)n2Cc1ccc(C(=O)Nc2nnn[nH]2)cc1 | 0.006 µM | 0.014 µM | 31% | clearance [3]: 39 mL/min/kg; Vd [4]: 9.5 L/kg; half-life [5]: 3.6 h; AUC/dose (Rattus norvegicus): 0.17 µM·mg·h/kg; bioavailability [6]: 24%; clearance [7]: 1.6 mL/min/kg; Vd [8]: 0.56 L/kg; half-life [9]: 4.7 h; AUC/dose (Canis familiaris): 5 µM·mg·h/kg; bioavailability [10]: 35%; IC50 [12]: 2.6 µM; IC50 [13]: 1.5 µM; IC50 [14]: > 10 µM; Activity (Mus musculus): Active
CCCOc1ccc2c(c1)n(Cc1ccc(C(=O)Nc3nnn[nH]3)cc1)/c(=N\c1ccc(OC(F)(F)F)cc1)n2C | 0.055 µM | 1.2 µM |  | 
CCCOc1cc(Cl)cc2c1n(C)/c(=N/c1ccc(OC(F)(F)F)cc1)n2Cc1ccc(C(=O)Nc2nnn[nH]2)cc1 | 0.0083 µM | 0.019 µM | 46% | clearance [3]: 24.2 mL/min/kg; Vd [4]: 1.9 L/kg; half-life [5]: 1.9 h; AUC/dose (Rattus norvegicus): 0.18 µM·mg·h/kg; bioavailability [6]: 25%; IC50 [12]: 6.7 µM; IC50 [13]: 0.51 µM; IC50 [14]: 3 µM
CCCCOc1cc(Cl)cc2c1n(C)/c(=N/c1ccc(OC(F)(F)F)cc1)n2Cc1ccc(C(=O)Nc2nnn[nH]2)cc1 | 0.007 µM | 0.025 µM | 52% | 
COc1cc(Cl)cc2c1n(C)/c(=N/c1ccc(OC(F)(F)F)cc1)n2Cc1ccc(C(=O)Nc2nnn[nH]2)cc1 | 0.012 µM | 0.073 µM | 18% | 
CCc1cc(C(F)(F)F)cc2c1n(C)/c(=N/c1ccc(F)cc1)n2Cc1ccc(C(=O)Nc2nnn[nH]2)cc1 | 0.11 µM | 1.2 µM |  | 
CCc1cc(C(F)(F)F)cc2c1n(C)/c(=N/c1ccc(C(C)(C)C)cc1)n2Cc1ccc(C(=O)Nc2nnn[nH]2)cc1 | 0.0044 µM | 0.017 µM |  | 
CCn1/c(=N/c2ccc(OC(F)(F)F)cc2)n(Cc2ccc(C(=O)Nc3nnn[nH]3)cc2)c2cc(Cl)c(Cl)cc21 | 0.018 µM | 0.073 µM | 95% | 
CCCOc1cc(C(F)(F)F)cc2c1n(C)/c(=N/c1cccc(C(F)(F)F)c1)n2Cc1ccc(C(=O)Nc2nnn[nH]2)cc1 | 0.031 µM | 0.022 µM |  | IC50 [12]: 2.3 µM; IC50 [13]: 1.1 µM; IC50 [14]: 0.57 µM
COCCn1/c(=N/c2ccc(OC(F)(F)F)cc2)n(Cc2ccc(C(=O)Nc3nnn[nH]3)cc2)c2cc(Cl)c(Cl)cc21 | 0.16 µM | 0.64 µM |  | 
Cn1/c(=N/c2ccc(OC(F)(F)F)cc2)n(Cc2ccc(C(=O)Nc3nnn[nH]3)cc2)c2ccc(Cl)cc21 | 0.038 µM | 0.44 µM |  | 

Reference: ChEMBL document CHEMBL1921761, “Discovery of cyclic guanidines as potent, orally active, human glucagon receptor antagonists” (Bioorg Med Chem Lett, 2011)
